Measured values gathered from unrelated publications.
Lines come from different studies, so protocols differ.
Target: 3-phosphoinositide-dependent protein kinase 1 (PDPK1, Homo sapiens, UniProt O15530)

SMILES | test | conditions | inhibition [%]
CC(C)COc1cccc(Cl)c1-c1cc2cnc(N)nc2nc1N1C[C@@H]2[C@@H](N)[C@@H]2C1 | enzyme activity, inhibitor, FRET | 25 µM | 0
CCN(CC)CCNC(=O)c1c(C)[nH]c(/C=C2\C(=O)Nc3ccc(F)cc32)c1C | binding, competition with immobilised ligand | 10 µM | 71
CC/C(=N\NC(=O)NCc1cccc(O)c1)c1ccc(O)c(C)c1O | enzyme activity, inhibitor | 0.1 µM | -1.2
COc1cc2ncnc(Nc3ccc(Oc4ccccc4)c(C)c3C)c2cc1OC | enzyme activity, inhibitor | 1 µM | -2
CN(C)C1CCN(CC#Cc2nn(C3CCCC3)c3nc(NCc4ccccc4)ncc23)C1 (centres unmarked) | enzyme activity, inhibitor, FRET | 10 µM | 3
CNC(=O)c1cc(Oc2ccc(NC(=O)Nc3ccc(Cl)c(C(F)(F)F)c3)cc2)ccn1 | enzyme activity, inhibitor | 0.3 µM | -2
COc1cccc2c(NCc3ccccc3)nc(-n3c(N)nc4ccccc43)nc12 | target engagement in cells, inhibitor, chemoproteomics | 20 mM | -5.3
CS(=O)(=O)Nc1cccc(-c2csc(NC(=O)CSc3nc4nccnc4c(=O)n3CCc3ccccc3)n2)c1 | enzyme activity, inhibitor | 10 µM | 7
Cc1ccc(Nc2nccc(N(C)c3ccc4c(C)n(C)nc4c3)n2)cc1S(N)(=O)=O | enzyme activity, inhibitor | 0.3 µM | 5
CN(c1ncccc1CNc1nc(Nc2ccc3c(c2)CC(=O)N3)ncc1C(F)(F)F)S(C)(=O)=O | enzyme activity, inhibitor | 1 µM | 36
CCCCNc1ncc2c(-c3ccc(F)cc3)nn(C[C@H]3CC[C@H](N)CC3)c2n1 | target engagement in cells, inhibitor, chemoproteomics | 20 mM | 7.1
